Test results from paper PMC7740640 (Xenobiotica; the fate of foreign compounds in biological …, 2020).
“And” between values parts separate entries of the source, which are not always exact repeats. Equal values may be shown once.

Legend:
Format in all cases: in vitro ADME
CYP1A2 = target: T1, CYP1A2 (Homo sapiens, UniProt P05177); experiment: C152 metabolism
T1 sequence (P05177 2-516 limits assumed): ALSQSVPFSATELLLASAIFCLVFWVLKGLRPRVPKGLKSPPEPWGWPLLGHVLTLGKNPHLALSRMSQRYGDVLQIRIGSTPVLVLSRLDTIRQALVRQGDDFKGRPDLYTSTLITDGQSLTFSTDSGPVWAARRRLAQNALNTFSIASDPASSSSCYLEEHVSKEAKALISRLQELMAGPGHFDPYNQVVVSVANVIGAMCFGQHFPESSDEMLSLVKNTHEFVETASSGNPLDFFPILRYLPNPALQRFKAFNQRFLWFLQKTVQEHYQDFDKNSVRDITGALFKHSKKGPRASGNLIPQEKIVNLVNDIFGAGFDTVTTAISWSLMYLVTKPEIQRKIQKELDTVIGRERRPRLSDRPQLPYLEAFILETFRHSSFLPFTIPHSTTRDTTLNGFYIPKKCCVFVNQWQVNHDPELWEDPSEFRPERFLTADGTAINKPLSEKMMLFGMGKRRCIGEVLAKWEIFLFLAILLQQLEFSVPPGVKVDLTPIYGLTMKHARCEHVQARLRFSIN

CYP2C19 = CYP2C19 (Homo sapiens, UniProt P33261); experiment: C152 metabolism; settings: for Specific rate: CYP2C19
Chain of CYP2C19 (P33261 whole entry): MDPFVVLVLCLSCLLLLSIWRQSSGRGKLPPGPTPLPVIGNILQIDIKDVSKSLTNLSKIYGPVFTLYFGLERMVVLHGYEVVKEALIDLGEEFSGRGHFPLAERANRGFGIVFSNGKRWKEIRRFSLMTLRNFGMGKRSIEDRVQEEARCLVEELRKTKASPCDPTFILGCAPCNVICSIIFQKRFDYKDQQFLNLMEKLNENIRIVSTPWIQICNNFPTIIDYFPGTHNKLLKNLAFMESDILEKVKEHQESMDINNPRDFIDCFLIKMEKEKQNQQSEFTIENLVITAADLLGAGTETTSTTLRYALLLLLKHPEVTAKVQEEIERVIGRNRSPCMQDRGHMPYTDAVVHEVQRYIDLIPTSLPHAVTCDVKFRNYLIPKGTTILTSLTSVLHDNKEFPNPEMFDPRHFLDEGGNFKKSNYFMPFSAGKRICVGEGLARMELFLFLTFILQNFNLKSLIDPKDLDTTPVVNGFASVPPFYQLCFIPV
Procedure, shortened: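 Human P450s in Supersomes that co-express human CPR and cytochrome b5. Reaction in 0.1 M Na-HEPES pH 7.4 with 60 mM KCl, stirred at 30 °C. C152 0.1–30 μM added from acetone stock; 200 μM NADPH starts it. Fluorescence rise read at 500 nm (isosbestic, mono-demethylation step). Rate is the linear slope over 3–5 min, scaled by the C151–C152 fluorescence difference. Michaelis–Menten or Hill fit, Vmax per P450, 2–6 runs; rate at 30 μM computed from fit.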

CYP2D6 = CYP2D6 (Homo sapiens, UniProt P10635); experiment: C152 metabolism by Supersomes containing CYP2D6; settings: recombinant CYP2D6 Supersomes
Chain of CYP2D6 (P10635 whole entry): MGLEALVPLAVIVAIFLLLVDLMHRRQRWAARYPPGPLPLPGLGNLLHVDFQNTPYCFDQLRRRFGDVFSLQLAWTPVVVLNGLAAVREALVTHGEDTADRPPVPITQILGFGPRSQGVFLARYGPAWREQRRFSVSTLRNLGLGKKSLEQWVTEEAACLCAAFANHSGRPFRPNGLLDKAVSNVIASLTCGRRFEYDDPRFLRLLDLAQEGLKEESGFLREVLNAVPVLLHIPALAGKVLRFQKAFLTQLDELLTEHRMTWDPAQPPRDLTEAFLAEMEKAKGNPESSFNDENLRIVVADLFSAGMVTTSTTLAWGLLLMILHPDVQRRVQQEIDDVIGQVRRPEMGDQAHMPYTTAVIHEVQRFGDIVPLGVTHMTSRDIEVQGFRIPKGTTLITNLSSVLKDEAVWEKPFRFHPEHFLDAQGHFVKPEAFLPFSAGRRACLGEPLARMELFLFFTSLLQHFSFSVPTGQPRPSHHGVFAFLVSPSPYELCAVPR

CYP2E1 = CYP2E1 (Homo sapiens, UniProt P05181); experiment: C152 metabolism by Supersomes containing CYP2E1; settings: recombinant CYP2E1 Supersomes
Chain of CYP2E1 (P05181 whole entry): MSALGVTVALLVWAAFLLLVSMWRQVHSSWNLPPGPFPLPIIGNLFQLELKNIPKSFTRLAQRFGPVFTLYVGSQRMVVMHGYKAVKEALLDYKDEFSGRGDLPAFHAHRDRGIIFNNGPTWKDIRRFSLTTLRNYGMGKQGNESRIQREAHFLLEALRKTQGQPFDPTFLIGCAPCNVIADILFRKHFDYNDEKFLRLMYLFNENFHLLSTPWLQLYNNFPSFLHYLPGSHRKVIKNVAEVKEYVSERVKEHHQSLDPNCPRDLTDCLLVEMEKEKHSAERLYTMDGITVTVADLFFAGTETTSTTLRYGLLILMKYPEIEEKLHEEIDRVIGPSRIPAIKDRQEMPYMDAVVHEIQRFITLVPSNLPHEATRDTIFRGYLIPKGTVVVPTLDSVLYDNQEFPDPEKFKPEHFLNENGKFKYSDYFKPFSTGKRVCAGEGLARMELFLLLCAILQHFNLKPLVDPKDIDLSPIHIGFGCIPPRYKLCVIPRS

CYP2B6 = target: T2, CYP2B6 (Homo sapiens, UniProt P20813); experiment: Projected involvement in C152 metabolism in HLM
T2 sequence (P20813 1-491): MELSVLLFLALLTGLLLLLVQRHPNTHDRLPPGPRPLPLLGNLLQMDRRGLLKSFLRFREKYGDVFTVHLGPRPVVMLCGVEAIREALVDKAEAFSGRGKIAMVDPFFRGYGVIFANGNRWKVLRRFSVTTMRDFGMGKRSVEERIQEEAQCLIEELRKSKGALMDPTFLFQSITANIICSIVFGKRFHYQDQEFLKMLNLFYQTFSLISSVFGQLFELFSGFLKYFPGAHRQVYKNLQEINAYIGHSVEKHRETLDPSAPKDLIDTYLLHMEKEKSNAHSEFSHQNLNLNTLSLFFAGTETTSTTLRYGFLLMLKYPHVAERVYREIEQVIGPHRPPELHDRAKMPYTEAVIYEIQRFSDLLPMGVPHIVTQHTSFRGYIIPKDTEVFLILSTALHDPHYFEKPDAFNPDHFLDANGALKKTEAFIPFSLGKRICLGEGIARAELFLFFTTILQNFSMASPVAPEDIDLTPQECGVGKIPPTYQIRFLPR
Procedure, shortened: (§1)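 Calculated values, no new incubations. Each of seven C152-metabolizing P450s has a fractional content in the pooled HLM P450 pool (LC-MS/MS MRM). That fraction is multiplied by its Supersome Vmax (saturation) or by its rate at 30 μM C152 from Hill or Michaelis–Menten parameters. Expected participation (% TNR) is each normalized rate divided by the sum of all seven.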

CYP2C9 = CYP2C9 (Homo sapiens, UniProt P11712); experiment: Projected involvement in C152 metabolism in HLM
Chain of CYP2C9 (P11712 whole entry): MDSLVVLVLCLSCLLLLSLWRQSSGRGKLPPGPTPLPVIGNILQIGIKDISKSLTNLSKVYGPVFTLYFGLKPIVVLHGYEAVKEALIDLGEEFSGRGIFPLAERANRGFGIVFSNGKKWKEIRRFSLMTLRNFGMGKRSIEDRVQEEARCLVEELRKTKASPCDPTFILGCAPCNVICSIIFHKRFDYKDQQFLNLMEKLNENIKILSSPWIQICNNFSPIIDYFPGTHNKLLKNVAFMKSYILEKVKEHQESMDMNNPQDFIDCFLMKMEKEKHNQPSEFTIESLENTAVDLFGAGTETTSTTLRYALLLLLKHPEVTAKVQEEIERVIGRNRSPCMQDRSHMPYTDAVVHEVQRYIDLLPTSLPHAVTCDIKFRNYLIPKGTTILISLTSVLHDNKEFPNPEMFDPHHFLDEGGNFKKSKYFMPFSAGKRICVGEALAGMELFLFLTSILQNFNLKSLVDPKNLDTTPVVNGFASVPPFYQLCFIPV
Procedure, shortened: as §1

[1] = at saturation of all P450 species

CN(C)c1ccc2c(C(F)(F)F)cc(=O)oc2c1 [C152, 7-Dimethylamino-4-trifluromethylcoumarin]
Specific rate (CYP1A2; CYP1A2, at 30 μM C152, calculated from fit parameters): 4.5 min⁻¹
Specific rate (CYP1A2; CYP1A2, at saturation (Vmax in Supersomes)): 5.0 min⁻¹
C151 formed (both methods: LC-MS/MS and scanning fluorimetry) (CYP1A2; CYP1A2, fraction in total rate of C152 metabolism): 20–25%
Vmax (C152 metabolism, fluorimetric assay) (CYP1A2; SS(1A2), mol C152 per mol P450 per min): 5.0 ± 1.1 min⁻¹
Fraction of C151 formed, Fluorimetry (CYP1A2; SS(1A2), scanning fluorimetry with PCA): 26±7%
Km (CYP1A2; read-out: KM or S50 (C152 metabolism, fluorimetric assay), SS(1A2), Michaelis-Menten fit, 30 °C, pH 7.4): 2900 ± 1700 nM
Specific rate (CYP2C19; at 30 μM C152, calculated from fit parameters): 6.5 min⁻¹
Specific rate (CYP2C19; at saturation (Vmax in Supersomes)): 7.8 min⁻¹
Vmax (C152 metabolism, fluorimetric assay) (CYP2C19; SS(2C19), mol C152 per mol P450 per min): 7.8 ± 3.4 min⁻¹
Fraction of C151 formed, Fluorimetry (CYP2C19; SS(2C19), scanning fluorimetry with PCA): 3.2±2.4%
Km (CYP2C19; read-out: KM or S50 (C152 metabolism, fluorimetric assay), SS(2C19), Michaelis-Menten fit, 30 °C, pH 7.4): 5.7 ± 1.1 µM
activity with C152 (CYP2D6): no detectable activity
activity with C152 (CYP2E1): no detectable activity
Normalized rate (CYP2B6; at 30 μM C152): 0.863 min⁻¹
Expected participation (CYP2B6; at 30 μM C152, % TNR): 7.10%
Normalized rate (CYP2B6; [1]): 0.914 min⁻¹
Normalized rate (CYP2C9; at 30 μM C152): 0.496 min⁻¹
Expected participation (CYP2C9; at 30 μM C152, % TNR): 4% and 4.08%
Normalized rate (CYP2C9; [1]): 0.981 min⁻¹
